Structures are written as SMILES.

Assay [1] deals with T1, CTSL (Homo sapiens, UniProt P07711). Put plainly: Cathepsin L inhibition, progress curve assay with Z-Phe-Arg-AMC. The format is biochemical.
The next assay concerns the target CTSS (Homo sapiens, UniProt P25774). Description: Cathepsin S inhibition, progress curve assay with Z-Val-Val-Arg-AMC. The format is biochemical. In short, it runs like this: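 Buffer is 50 mM phosphate, pH 6.5, with 2.5 mM EDTA, DTT 8 mM and <1% DMSO, at 25 °C. Test compound is run at 1–20 μM. […] Results are averages of three independent experiments, errors as standard deviations.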

A further assay concerns the target CTSB (Homo sapiens, UniProt P07858). Description: Cathepsin B inhibition, progress curve assay with Z-Arg-Arg-AMC. The format is biochemical. In short, it runs like this:
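Buffer is 0.4 M acetate, pH 5.5, with 5 mM EDTA, 0.01% Triton X-100, DTT 10 mM and <1% DMSO, at 25 °C. Test compound is run at 1 nM to 100 μM. Enzyme is added last, and free AMC release is followed at once over 15 min. Progress curves are fitted to obtain kinact and Ki. CA-074 is the positive control. Values are means of three independent experiments ± SD.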

For another assay, the system named is DU-145 cells. Put plainly: Confocal imaging of intracellular fluorescence. The following applies: DU-145, CLIK-148 50 μM for 24 h before 7 (30 μM). In kind it is cell-based. In a few lines:
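Live DU-145 cells are grown 48 h in 35 mm dishes (DMEM, 10% FBS, 37 °C, 5% CO2), then given 30 μM test compound or DMSO vehicle for 2 h, washed thrice and imaged in PBS. In the inhibition arm, cells receive 50 μM CLIK-148 for 24 h first. Confocal imaging uses 405 nm excitation, 501–740 nm emission and 1.5 μm z-stacks, with four biological replicates at 20×. Thresholded fluorescence per image is divided by manual cell count.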

The target of assay [2] is T1, CTSL. The following applies: literature value; ref [47]; cited from earlier work.

T1 sequence (P07711 114-333): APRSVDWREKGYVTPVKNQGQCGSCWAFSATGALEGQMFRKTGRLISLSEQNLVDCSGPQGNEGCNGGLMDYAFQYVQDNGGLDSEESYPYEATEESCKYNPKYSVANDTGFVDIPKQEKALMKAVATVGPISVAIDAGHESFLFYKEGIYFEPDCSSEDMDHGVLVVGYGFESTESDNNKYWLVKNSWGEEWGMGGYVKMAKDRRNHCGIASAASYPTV
CTSS, sequence (P25774 115-331): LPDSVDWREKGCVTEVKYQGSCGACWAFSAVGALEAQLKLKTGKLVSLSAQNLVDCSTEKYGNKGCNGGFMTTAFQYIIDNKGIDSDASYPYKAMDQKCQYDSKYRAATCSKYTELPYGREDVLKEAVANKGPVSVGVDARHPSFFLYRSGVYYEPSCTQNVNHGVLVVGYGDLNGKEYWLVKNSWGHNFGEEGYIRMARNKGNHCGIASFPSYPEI

Take `CN(C)C(=O)C(Cc1ccccc1)NC(=O)[C@H]1O[C@@H]1C(=O)NCCCNC(=O)c1ccc(-c2ccccn2)nc1` (stereo partly drawn) [Compound 2, (2S,3S)-N^2-(3-([2,2′-Bipyridine]-5-carboxamido)-propyl)-N^3-(1-(dimethylamino)-1-oxo-3-phenylpropan-2-yl)-oxirane-2,3-dicarboxamide]: the inhibition constant (Ki) amounted to 0.74 ± 0.05 µM at CTSL [1], 3 ± 0.8 µM on CTSS and 296 ± 8 µM at CTSB. Moreover, the “kinact/Ki ratio CTSL/CTSS (selectivity)” value at CTSL [1] (CTSL over CTSS) is 8. Also, the kinact/KI at CTSL [1] (pH 5.5, read-out: CTSL kinact/Ki) came out at 42300 ± 4100 M⁻¹ s⁻¹; at CTSS (pH 6.5, read-out: CTSS kinact/Ki), 5300 ± 200 M⁻¹ s⁻¹; on CTSB (pH 5.5, read-out: CTSB kinact/Ki), 9 M⁻¹ s⁻¹. The kinact at CTSL [1] (read-out: CTSL kinact (rate of irreversible inactivation)) worked out at 0.031 ± 0.002 s⁻¹. Besides, the “Fold enhancement of CTSL kinact/Ki relative to free inhibitor 1” value on CTSL [1] (relative to 1) is reported as “roughly 3 fold”.

`CN(C)C(=O)[C@H](Cc1ccccc1)NC(=O)[C@H]1O[C@@H]1C(=O)NCCc1ccccn1` [CLIK-148, reference compound]: the “Decrease of intracellular fluorescence intensity of 7” value with DU-145 cells is “over 50%”. For the same molecule, the “CTSL kinact/Ki” value at CTSL [2] is 11000 ± 3000 M⁻¹ s⁻¹.

`O=S(=O)([O-])C(F)(F)F.[C-]#[O+].[C-]#[O+].[C-]#[O+].[Re+].c1ccncc1.c1cnc2c(c1)ccc1cccnc12` [[Re(phen)(CO)3(pyridine)](OTf), reference compound]: the “CTSL inhibition, in words” value on CTSL [1] (at concentrations up to 100 μM) was “no inhibition”.

For orientation: Ki means a dissociation constant, usually derived from enzyme kinetics or from competition with a known ligand. As a reminder, the kinact is the maximal first-order rate at which the target is inactivated.

The record behind these values is PMC6034508 (Inorganic chemistry, 2018).
